Reference: ChEMBL document CHEMBL1123711, “Substituted 1,2,3,4-tetrahydroaminonaphthols: antihypertensive agents, calcium channel blockers, and adrenergic receptor blockers with catecholamine-depleting effects” (J Med Chem, 1987)
The source made the active and inactive calls. The rule behind the calls is not given here.

Columns and labels:
Oryctolagus cuniculus = organism: Oryctolagus cuniculus; assay: Calcium channel blocking activity in vitro in rabbit thoracic aorta preparation (n=4) by using linear regression analysis; format: functional
Summary of the method: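 Rabbit thoracic aorta strips held under a 4-g preload in PSS at 37 °C, pH 7.35, gassed with 95% O2/5% CO2, equilibrated ≥1 h. Contraction by high-K+ (100 mM) PSS with Na+ reduced equimolarly. At plateau, cumulative test concentrations were added and relaxation was normalized to initial tension. IC50 by regression on the linear part of the concentration–response curve.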

Rattus norvegicus [1] = assay: Antihypertensive activity as percent average (0-24 hr) decrease in blood pressure at 45 umol/kg po (~22 mg/kg) in 4 spontaneously hypertensive rats (SHR); format: functional
Rattus norvegicus [2] = assay: Percent Catecholamine-depletion in heart by administering a dose of 2 x 45 umol/kg, perorally to 4 spontaneously hypertensive rats (SHR).; format: functional
Summary of the method: (§1)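 SHR given two oral doses of 45 µmol/kg, 17 h apart. Rats decapitated 4 h after the second dose; hearts and brains quickly removed and frozen. Tissue extracts in glutathione centrifuged at 0 °C, and the protein-free supernatant diluted and assayed in duplicate for catecholamines by radioenzymatic kit.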

Rattus norvegicus [3] = assay: Antihypertensive activity as percent average (over 24 hr) decrease in blood pressure at 135 umol/kg po (~40-50 mg/kg) in 5 spontaneously hypertensive rats (SHR); format: functional
Rattus norvegicus [4] = assay: Antihypertensive activity as percent maximum (0-6 hr) decrease in blood pressure at 135 umol/kg po (~40-50 mg/kg) in 5 spontaneously hypertensive rats (SHR); format: functional
Rattus norvegicus [5] = assay: Antihypertensive activity as percent maximum (0-6 hr) decrease in blood pressure at 45 umol/kg po (~22 mg/kg) in 4 spontaneously hypertensive rats (SHR); format: functional
Canis familiaris = organism: Canis familiaris; assay: Compound was evaluated for the slow action potential blockade in canine Purkinje fibers in vitro (n = 4)
Rattus norvegicus [6] = assay: Antihypertensive activity as percent maximum (0-6 hr) decrease in blood pressure at 45 umol/kg poin 5 spontaneously hypertensive rats (SHR); format: functional
Rattus norvegicus [7] = assay: Antihypertensive activity as percent maximum (over 24 hr) decrease in blood pressure at 135 umol/kg, perorally (~40-50 mg/kg) in 5 spontaneously hypertensive rats (SHR); format: functional
Rattus norvegicus [8] = assay: Antihypertensive activity as percent maximum (0-6 hr) decrease in blood pressure at 135 umol/kg, perorally (~40-50 mg/kg) in 5 spontaneously hypertensive rats (SHR); format: functional
Rattus norvegicus [9] = assay: Antihypertensive activity as percent maximum (over 24 h) decrease in blood pressure at 135 umol/kg, perorally (~40-50 mg/kg) in 5 spontaneously hypertensive rats (SHR); format: functional
Rattus norvegicus [10] = assay: Antihypertensive activity as percent maximum (over 24 hr) decrease in blood pressure at 135 umol/kg, perorally (~40-50 mg/kg) in 5 spontaneously hypertensive rats (SHR); NA denotes no activity; format: functional, organism-based
Rattus norvegicus [11] = assay: Antihypertensive activity as percent maximum (0-6 hr) decrease in blood pressure at 135 umol/kg, perorally (~40-50 mg/kg) in 5 spontaneously hypertensive rats (SHR); NA denotes no activity; format: functional, organism-based
Rattus norvegicus [12] = assay: Antihypertensive activity as percent average (over 24 hr) decrease in blood pressure at 135 umol/kg po (~40-50 mg/kg) in 5 spontaneously hypertensive rats (SHR); NA denotes not active; format: functional, organism-based
Rattus norvegicus [13] = assay: Antihypertensive activity as percent maximum (0-6 hr) decrease in blood pressure at 135 umol/kg po (~40-50 mg/kg) in 5 spontaneously hypertensive rats (SHR); NA denotes not active; format: functional, organism-based
Rattus norvegicus [14] = assay: Percent Catecholamine-depletion in brain by administering a dose of 2 x 45 umol/kg, perorally to 4 spontaneously hypertensive rats (SHR).; format: functional; summary of the method: as §1
[15] = target: Adrenergic receptor alpha; assay: Compound was evaluated for the alpha-Adrenoceptor pA2 blocking activity in vitro in rabbit thoracic aorta; format: functional, tissue-based, Oryctolagus cuniculus
Rattus norvegicus [16] = assay: Antihypertensive activity as percent maximum (over 24 hr decrease in blood pressure at 135 umol/kg, perorally (~40-50 mg/kg) in 5 spontaneously hypertensive rats (SHR); format: functional

IC50 (Oryctolagus cuniculus) [nM] | Structure (SMILES) | Decrease (Rattus norvegicus [7]) [%] | Decrease (Rattus norvegicus [8]) [%] | further results
400 | COc1cc2c(cc1OC)C[C@H](N(C)CCC(c1ccccc1)c1ccccc1)[C@@H](O)C2 | 19 | 11 | 
800 | COc1ccc(OC)c2c1C[C@H](NCCCC(c1ccccc1)c1ccccc1)[C@@H](O)C2.Cl | 10 | 6 | 
13300 | COc1ccc(OC)c2c1C[C@H](NCC(c1ccccc1)c1ccccc1)[C@@H](O)C2.Cl | 16 | 10 | 
2000 | COc1ccc(OC)c2c1C[C@H](NCCCCC(c1ccccc1)c1ccccc1)[C@@H](O)C2.Cl |  | 10 | Decrease (Rattus norvegicus [9]): 10%
1500 | COc1ccc(OC)c2c1C[C@H](NCCC(c1ccccc1)c1ccccc1)[C@@H](O)C2.Cl | 19 | 15 | 
9400 | COc1cc2c(cc1OC)C[C@H](O)[C@@H](NC(=O)CC(c1ccccc1)c1ccccc1)C2 | 16 | 6 | 
400 | COc1cc2c(cc1OC)C[C@H](O)[C@@H](NCCC(c1ccccc1)c1ccccc1)C2.Cl |  |  | Average (Rattus norvegicus [1]): 25%; Depletion (Rattus norvegicus [14]): 0%; Depletion (Rattus norvegicus [2]): 97%; Decrease (Rattus norvegicus [3]): 34%; Decrease (Rattus norvegicus [4]): 32%; Max (Rattus norvegicus [5]): 21%; pA2 [15]: 6; IC50 (Canis familiaris): 270 nM
200 | COc1cc2c(cc1OC)C[C@H](NCCC(c1ccccc1)c1ccccc1)[C@H](O)C2.Cl |  |  | Decrease (Rattus norvegicus [3]): 19%; Decrease (Rattus norvegicus [4]): 14%

The remaining lines, values behind:

Structure (SMILES) | IC50 (Oryctolagus cuniculus) [nM] | Decrease (Rattus norvegicus [7]) [%] | Decrease (Rattus norvegicus [8]) [%] | further results
COc1ccc(CCN(C)CCCC(C#N)(c2ccc(OC)c(OC)c2)C(C)C)cc1OC (centres undefined) | 300 |  |  | Average (Rattus norvegicus [1]): 21%; Depletion (Rattus norvegicus [2]): 75%; Decrease (Rattus norvegicus [3]): 32%; Decrease (Rattus norvegicus [4]): 40%; Max (Rattus norvegicus [5]): 16%; IC50 (Canis familiaris): 110 nM
Cl.Oc1cc2c(cc1O)C[C@H](O)[C@@H](NCCC(c1ccccc1)c1ccccc1)C2 | 19600 |  |  | Decrease (Rattus norvegicus [3]): 30%; Decrease (Rattus norvegicus [6]): 29%
Cl.O[C@H]1Cc2ccccc2C[C@@H]1NCCC(c1ccccc1)c1ccccc1 | 400 | 8 | 11 | 
Cl.O[C@H]1Cc2cc3c(cc2C[C@@H]1NCCC(c1ccccc1)c1ccccc1)OCO3 | 300 | 25 | 25 | 
COc1cc2c(cc1OC)C[C@H](O)[C@@H](NCCC(c1ccccc1)C(C)C)C2.Cl (some centres undefined) | 2500 |  | 8 | Decrease (Rattus norvegicus [9]): 10%
Cc1cc2c(cc1C)C[C@H](O)[C@@H](NCCC(c1ccccc1)c1ccccc1)C2.Cl | 1000 | 32 | 17 | 
COc1cc2c(cc1OC)C[C@H](O)[C@@H](NCCC1c3ccccc3-c3ccccc31)C2.Cl | 1400 | 34 | 32 | 
COc1ccc(OC)c2c1C[C@H](NCCc1ccccc1)[C@@H](O)C2 | 21000 |  |  | Decrease (Rattus norvegicus [10]): inactive; Decrease (Rattus norvegicus [11]): inactive
COc1cc2c(cc1OC)C[C@H](NCCC(c1ccccc1)c1ccccc1)CC2.Cl | 200 |  |  | Decrease (Rattus norvegicus [3]): 12%; Decrease (Rattus norvegicus [4]): 11%
COc1cc2c(cc1OC)C[C@H](OC)[C@@H](NCCC(c1ccccc1)c1ccccc1)C2 | 1800 |  |  | Decrease (Rattus norvegicus [12]): inactive; Decrease (Rattus norvegicus [13]): inactive
COc1ccc(OC)c2c1C[C@H](NCCCCc1ccccc1)[C@@H](O)C2.Cl | 3600 | 23 | 26 | 
COc1ccc(OC)c2c1C[C@H](NCCCc1c[nH]c3ccccc13)[C@@H](O)C2.Cl | 23000 | 24 | 23 | 
COc1cc2c(cc1OC)C[C@H](O)[C@@H](NCCC(c1ccccc1)c1ccccc1OC)C2.Cl (some centres undefined) | 600 | 28 | 21 | 
COc1cc2c(cc1OC)C[C@H](OC(C)=O)[C@@H](NCCC(c1ccccc1)c1ccccc1)C2.Cl | 2800 | 34 | 34 | 
COc1ccc(OC)c2c1C[C@H](NCCC(C1CCCCC1)C1CCCCC1)[C@@H](O)C2.Cl |  | 23 | 27 | 
COc1ccc(OC)c2c1C[C@H](NCCCc1nc3ccccc3s1)[C@@H](O)C2.Cl | 13500 | 16 | 16 | 
COc1ccc(OC)c2c1C[C@H](NCCCc1ccccc1)[C@@H](O)C2.Cl | 5500 |  | 14 | Decrease (Rattus norvegicus [16]): 14%
